The text below walks through data of ChEMBL document CHEMBL2385063, “Identification of 2-(2-(1-naphthoyl)-8-fluoro-3,4-dihydro-1H-pyrido[4,3-b]indol-5(2H)-yl)acetic acid (setipiprant/ACT-129968), a potent, selective, and orally bioavailable chemoattractant receptor-homologous molecule expressed on Th2 cells (CRTH2) antagonist” (J Med Chem, 2013).

SMILES strings stand for the structures.

Assay [1] deals with T1, Prostaglandin G/H synthase 1 (Ovis aries, UniProt P05979).
T1 sequence (P05979 whole entry): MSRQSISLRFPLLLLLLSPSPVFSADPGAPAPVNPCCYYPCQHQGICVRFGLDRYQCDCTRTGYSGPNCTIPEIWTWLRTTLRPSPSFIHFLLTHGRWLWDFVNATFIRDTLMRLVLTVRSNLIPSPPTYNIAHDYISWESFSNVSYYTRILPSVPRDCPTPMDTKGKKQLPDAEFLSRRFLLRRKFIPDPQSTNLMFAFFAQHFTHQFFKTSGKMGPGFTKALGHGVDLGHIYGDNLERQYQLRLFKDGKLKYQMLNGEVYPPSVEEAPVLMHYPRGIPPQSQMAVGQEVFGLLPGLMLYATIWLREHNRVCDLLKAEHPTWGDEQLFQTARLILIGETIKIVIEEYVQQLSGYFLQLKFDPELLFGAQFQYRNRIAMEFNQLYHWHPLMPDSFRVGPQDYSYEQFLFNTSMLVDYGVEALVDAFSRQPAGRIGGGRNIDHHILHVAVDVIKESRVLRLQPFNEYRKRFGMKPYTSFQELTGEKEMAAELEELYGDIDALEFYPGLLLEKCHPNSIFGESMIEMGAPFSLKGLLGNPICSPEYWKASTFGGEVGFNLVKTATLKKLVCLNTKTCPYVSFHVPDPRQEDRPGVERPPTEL
In words: Antagonist activity at ovine COX-1.

Assay [2] concerns the target T2, Prostaglandin G/H synthase 1 (Ovis aries) (UniProt P05979).
T2 sequence (whole entry): T1 sequence (P05979 whole entry)
The experiment in a line: […] at ovine COX-1 at 10 uM relative to control. Also on record: scale not given: the % may be the effect or the level left. In short, it runs like this: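 Ovine COX-1 activity measured with a commercial kit, following the manufacturer's protocol. Compounds were tested in duplicate at 10 μM final concentration. Activity is expressed as inhibition relative to control.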

Assay [3] addresses T3, Thromboxane A2 receptor (Homo sapiens, UniProt P21731).
T3 sequence (P21731 whole entry): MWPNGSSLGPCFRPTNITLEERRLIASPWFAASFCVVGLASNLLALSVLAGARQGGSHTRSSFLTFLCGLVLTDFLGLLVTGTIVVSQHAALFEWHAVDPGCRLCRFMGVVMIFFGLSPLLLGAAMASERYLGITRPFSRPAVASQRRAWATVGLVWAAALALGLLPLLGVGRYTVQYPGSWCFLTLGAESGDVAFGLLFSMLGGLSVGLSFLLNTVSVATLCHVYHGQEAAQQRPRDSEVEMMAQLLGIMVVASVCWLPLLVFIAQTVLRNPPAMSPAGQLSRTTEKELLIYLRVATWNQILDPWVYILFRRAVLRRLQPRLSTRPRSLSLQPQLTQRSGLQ
In words: Antagonist activity at human prostanoid TP2 receptor expressed in HEK293 cells assessed as inhibition of calcium flux after 30 to 40 mins by FLIPR assay. Format: functional, cell-based. (Calcium assays in cells follow changes in intracellular calcium, usually with a dye or a luminescent sensor.)

Assay [4] has as its target Prostaglandin E2 receptor EP2 subtype (Homo sapiens, UniProt P43116). The experiment in a line: Inhibition of beta-arrestin binding to recombinant human prostanoid EP2 receptor expressed in HEK293 cell membranes by beta-lactamase complementation assay.
Assay [5] has as its target T4, Prostaglandin E2 receptor EP3 subtype (Homo sapiens, UniProt P43115).
T4 sequence (P43115 whole entry): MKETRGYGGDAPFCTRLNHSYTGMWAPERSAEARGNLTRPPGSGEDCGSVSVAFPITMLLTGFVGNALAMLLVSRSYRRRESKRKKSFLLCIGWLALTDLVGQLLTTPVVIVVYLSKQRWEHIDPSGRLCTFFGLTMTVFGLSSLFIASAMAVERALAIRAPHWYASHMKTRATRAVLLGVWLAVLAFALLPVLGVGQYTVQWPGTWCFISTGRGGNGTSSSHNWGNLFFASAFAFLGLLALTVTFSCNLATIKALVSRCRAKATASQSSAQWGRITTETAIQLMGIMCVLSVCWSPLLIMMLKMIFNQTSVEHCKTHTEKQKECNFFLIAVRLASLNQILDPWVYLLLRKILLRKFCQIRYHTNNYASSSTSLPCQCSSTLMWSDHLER
The experiment in a line: Antagonist activity at human prostanoid EP3 receptor expressed in HEK293 cells assessed as inhibition of PGE2-induced calcium flux after 60 mins by FLIPR assay. Format: functional, cell-based.

The species named for assay [6] is Homo sapiens. The experiment in a line: Selectivity factor, ratio of IC50 for recombinant human prostanoid DP1 receptor to IC50 for recombinant human CRTH2 receptor. The procedure, abridged: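 hDP₁ IC₅₀ came from competitive [³H]PGD₂ binding on CHO cells stably overexpressing recombinant hDP₁. hCRTh2 IC₅₀ came from [³H]PGD₂ (2.5 nM) displacement on membranes of HEK-293 cells stably expressing hCRTh2, incubated 90 min at room temperature, filtered and counted. f_Sel = IC₅₀(hDP₁)/IC₅₀(hCRTh2).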

For assay [7], the target named is T5, Prostaglandin D2 receptor 2 (Homo sapiens, UniProt Q9Y5Y4).
T5 sequence (Q9Y5Y4 whole entry): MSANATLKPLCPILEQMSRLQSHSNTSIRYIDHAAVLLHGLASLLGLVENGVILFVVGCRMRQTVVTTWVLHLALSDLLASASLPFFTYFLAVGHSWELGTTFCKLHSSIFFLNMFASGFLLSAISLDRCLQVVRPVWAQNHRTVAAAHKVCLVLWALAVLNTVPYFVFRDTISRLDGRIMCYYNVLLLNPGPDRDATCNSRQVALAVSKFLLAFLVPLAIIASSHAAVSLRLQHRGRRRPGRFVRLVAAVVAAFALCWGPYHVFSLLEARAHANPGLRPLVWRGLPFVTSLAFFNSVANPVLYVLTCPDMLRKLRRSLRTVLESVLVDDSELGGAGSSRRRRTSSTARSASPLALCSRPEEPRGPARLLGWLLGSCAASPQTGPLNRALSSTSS
The experiment in a line: Antagonist activity at human CRTH2 receptor expressed in HEK293 cells assessed as inhibition of PGD2-induced calcium flux after 5 mins by FLIPR assay. Format: functional, cell-based. In short, it runs like this: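 HEK-293 cells stably expressing hCRTh2 were loaded with 4 μM Fluo-4 AM for 40 min at 37 °C in HBSS/20 mM HEPES pH 7.2. Compound was added 5 min before 50 nM PGD2 (final) in buffer with 0.05% BSA. Peak fluorescence was normalised to no-antagonist control after baseline subtraction; IC50 from four-parameter fit.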

The target in assay [8] is T5, Prostaglandin D2 receptor 2. In words: Displacement of [3H]PGD2 from recombinant human CRTH2 receptor expressed in HEK293 cell membranes after 90 mins by scintillation counting analysis. The procedure, abridged: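 Membranes from HEK293 cells expressing hCRTH2 (80 μg protein/well) in Tris pH 7.4 buffer with NaCl, EDTA, 0.1% BSA were incubated with 2.5 nM [3H]PGD2 for 90 min at room temperature. Nonspecific binding was defined with 10 μM PGD2. Samples were filtered on PEI-soaked GF/C and read by scintillation counting.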

Chain of Prostaglandin E2 receptor EP2 subtype (P43116 whole entry): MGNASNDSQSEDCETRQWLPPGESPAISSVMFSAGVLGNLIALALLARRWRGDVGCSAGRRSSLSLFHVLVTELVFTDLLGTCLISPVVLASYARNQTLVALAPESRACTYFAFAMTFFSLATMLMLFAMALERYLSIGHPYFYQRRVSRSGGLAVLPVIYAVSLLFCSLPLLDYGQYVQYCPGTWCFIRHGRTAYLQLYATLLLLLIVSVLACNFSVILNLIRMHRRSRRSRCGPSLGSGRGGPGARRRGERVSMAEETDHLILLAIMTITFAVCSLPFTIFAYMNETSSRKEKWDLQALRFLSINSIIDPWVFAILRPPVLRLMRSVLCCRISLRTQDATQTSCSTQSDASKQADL

For `O=C(O)Cn1c2c(c3cc(F)cc(Cl)c31)CN(C(=O)c1cccc3ccccc13)CC2`, the IC50 in assay [1] was above 10000 nM; in assay [3], above 25000 nM; in assay [4], 2700 nM; in assay [5], above 25000 nM; in assay [7] it was 660 nM; in assay [8] it was 70 nM. The same compound registered an Activity in assay [2] below 30%. For the same compound, the Ratio IC50 in assay [6] turned out to be 4.1.

Turning to `O=C(O)Cn1c2c(c3cc(F)ccc31)CN(C(=O)Cc1c[nH]c3ccccc13)CC2`, the half-inhibitory concentration (IC50) in assay [1] was above 10000 nM; in assay [3], above 25000 nM; in assay [4], above 10000 nM; in assay [5], above 25000 nM; in assay [7] it was 15 nM; in assay [8], 5 nM. Moreover, the Activity in assay [2] was below 30%. In assay [6], the Ratio IC50 is above 2000.

`O=C(O)Cn1c2c(c3cc(F)cc(Cl)c31)CN(C(=O)c1cccc(Cl)c1)CC2`: the IC50 was above 10000 nM in assay [1]; above 25000 nM in assay [3]; above 10000 nM in assay [4]; above 25000 nM in assay [5]; 1280 nM in assay [7]; 190 nM in assay [8]. The Activity in assay [2] is below 30%. Also, the Ratio IC50 in assay [6] was found to be 22.

Turning to `O=C(O)Cn1c2c(c3cc(C(F)(F)F)ccc31)CN(C(=O)c1cccc3ccccc13)CC2`, the IC50 in assay [1] is above 10000 nM; in assay [3], above 25000 nM; in assay [4] it was above 10000 nM; in assay [5], above 25000 nM; in assay [7], 20 nM; in assay [8] it was 11 nM. The compound also yielded an Activity in assay [2] below 30%. The Ratio IC50 in assay [6] came out at 200.

The IC50 is the midpoint of a concentration-inhibition curve.
